The text below walks through data of ChEMBL document CHEMBL1126267, “A novel synthesis and potent antiinflammatory activity of 4-hydroxy-2(1H)-oxo-1-phenyl-1,8-naphthyridine-3-carboxamides” (1992).

What all share (format): functional
Test [1] deals with Rattus norvegicus. Briefly: Compound was tested for the inhibition of Zymosan-induced rat's paw edema(ZPE) after peroral administration of 3 mg/kg dose. The following applies: route oral. The essentials:
(§1)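 Male Wistar rats weighing about 150 g were dosed orally with compound suspended in 5% arabic gum. 1 h later, 1% zymosan in 0.1 mL saline was injected subplantarly into the hind paw. Paw volume was measured by plethysmograph before dosing and 4 h after zymosan, with edema as the volume difference. Inhibition % was derived from mean swelling versus the control group.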

In test [2] the test system is Rattus norvegicus. The test is described as follows: Compound was tested for the inhibition of rat reversed passive Arthus pleurisy after peroral administration of 5 mg/kg dose at 0.4+/-0.04 mL of exudate volume (injected intrapleurally). Conditions: route oral. Summed up: (§2)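 Male Wistar rats (about 250 g) under ether received 0.2 mL rabbit anti-egg-albumin antiserum intrapleurally. Thirty min later they got 15 mg EA/100 g body weight in 0.1 mL saline iv. Compounds were given orally beforehand. Rats were killed 4.5 h after induction and the thoracic cavity rinsed with 5 mL saline. Exudate volume and infiltrated cell count were read as mean ± SE. % inhibition is versus control.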

The test system of test [3] is Rattus norvegicus. The test is described as follows: Compound was tested for the inhibition of rat reversed passive Arthus pleurisy after peroral administration of 100 mg/kg dose at 2.96*10e6 no of cells with 3.86*10e6 cells of control. Conditions: route oral. The essentials: (§3)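 Male Wistar rats (about 250 g) were given compound orally before the antiserum. Under ether anesthesia, 0.2 mL rabbit anti-egg albumin antiserum was injected intrapleurally. After 30 min, egg albumin (15 mg/100 g body weight in 0.1 mL saline) was given iv. Rats were killed 4.5 h later and the thoracic cavity was rinsed with 5 mL saline. Exudate volume and infiltrated cell number were measured, with inhibition % versus controls as mean ± SEM.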

Test [4] has as its system Rattus norvegicus. The test is described as follows: Antiinflammatory activity on Zymosan-induced rat's paw edema(ZPE) after peroral administration of 100 mg/kg dose with control swelling of 71.7%. Conditions: route oral. The essentials:
as §1

Test [5] has as its system Rattus norvegicus. Briefly: Compound was tested for the inhibition of rat reversed passive Arthus pleurisy after peroral administration of 10 mg/kg dose at 4.30+/-0.41*10e6 no of cells. The following applies: route oral. The essentials:
as §3

Test [6] has as its system Rattus norvegicus. Briefly: Compound was tested for the inhibition of Carrageenan rat's paw edema(CPE) after peroral administration of 10 mg/kg dose. For orientation: Carrageenan injected into the paw causes an acute inflammation.
Test [7] has as its system Rattus norvegicus. The test is described as follows: Antiinflammatory activity on Zymosan-induced rat's paw edema(ZPE) after peroral administration of 10 mg/kg dose with control swelling of 68.1%. Conditions: route oral. The essentials:
as §1

Test [8] relates to Rattus norvegicus. Briefly: Antiinflammatory activity on Zymosan-induced rat's paw edema(ZPE) after peroral administration of 30 mg/kg dose with control swelling of 68.1%. Conditions: route oral. Summed up: as §1
Test [9] deals with Rattus norvegicus. The test is described as follows: Compound was tested for the inhibition of rat reversed passive Arthus pleurisy after peroral administration of 100 mg/kg dose at 2.96 +/- 0.16*10e6 no of cells. Conditions: route oral. The essentials:
as §3

Test [10] relates to Rattus norvegicus. Briefly: Antiinflammatory activity on Carrageenan rat's paw edema(CPE) after peroral administration of 10 mg/kg dose with control swelling of 75.8%. The following applies: route oral.
The test system of test [11] is Rattus norvegicus. The test is described as follows: Compound was tested for the inhibition of arachidonic acid-induced rat's paw edema(APE) after peroral administration of 3 mg/kg dose. Conditions: route oral. Summed up: (§4)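 Test: arachidonic acid paw edema in male Wistar rats of about 150 g. Oral dosing in 5% arabic gum came 1 h before subplantar injection of 1% arachidonic acid sodium salt in 0.1 mL saline into the hind paw. Plethysmograph paw volume was read before dosing and 1 h post-irritant, and edema = volume difference. % inhibition was taken from mean swelling against controls.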

In test [12] the test system is Rattus norvegicus. The test is described as follows: Compound was tested for the inhibition of rat reversed passive Arthus pleurisy after peroral administration of 25 mg/kg dose at 0.32+/-0.07 mL of exudate volume (injected intrapleurally). Conditions: route oral. Summed up:
as §2

The subject of test [13] is Rattus norvegicus. The test is described as follows: Compound was tested for the inhibition of Zymosan-induced rat's paw edema(ZPE) after peroral administration of 10 mg/kg dose. The following applies: po. Summed up:
as §1

Test [14] concerns Rattus norvegicus. Briefly: Antiinflammatory activity on Carrageenan rat's paw edema(CPE) after peroral administration of 100 mg/kg dose with control swelling of 64.2%. The following applies: route oral.
Test [15] has as its system Rattus norvegicus. The test is described as follows: Antiinflammatory activity on Zymosan-induced rat's paw edema(ZPE) after peroral administration of 3 mg/kg dose with control swelling of 68.1%. Conditions: route oral. The essentials: as §1
Test [16] concerns Rattus norvegicus. The test is described as follows: Compound was tested for the inhibition of arachidonic acid-induced rat's paw edema(APE) after peroral administration of 30 mg/kg dose. Conditions: route oral. Summed up:
as §4

Test [17] deals with Rattus norvegicus. Briefly: Antiinflammatory activity on Carrageenan rat's paw edema(CPE) after peroral administration of 30 mg/kg dose with control swelling of 75.8%. Conditions: route oral.
In test [18] the test system is Rattus norvegicus. Briefly: Inhibition of carrageenan-induced rat's paw edema (CPE) after peroral administration of 100 mg/kg dose. The following applies: route oral. Summed up:
(§5)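 Male Wistar rats (about 150 g) were dosed orally with compound suspended in 5% arabic gum, 1 h before a subplantar hind-paw injection of 0.1 mL saline. The irritant was 1% zymosan for 33 or 1% λ-carrageenin for 34. Paw volume was measured by plethysmograph before dosing and at 4 h (zymosan) or 3 h (carrageenin). Swelling is relative to initial volume, as mean ± SEM. % inhibition is versus the control group's mean swelling.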

The subject of test [19] is Rattus norvegicus. The test is described as follows: Compound was tested for the inhibition of rat reversed passive Arthus pleurisy after peroral administration of 100 mg/kg dose at 0.28 mL of exudate volume with 0.86 mL of control (injected intrapleurally). The following applies: route oral. The essentials:
as §3

For test [20], the system named is Rattus norvegicus. The test is described as follows: Compound was tested for the inhibition of arachidonic acid-induced rat's paw edema(APE) after peroral administration of 3 mg/kg dose with control swelling of 51.6%. The following applies: route oral. Summed up:
as §4

For test [21], the system named is Rattus norvegicus. Briefly: Compound was tested for the inhibition of arachidonic acid-induced rat's paw edema(APE) after peroral administration of 10 mg/kg dose with control swelling of 51.6%. Conditions: route oral. Summed up: as §4
The test system of test [22] is Rattus norvegicus. The test is described as follows: Compound was tested for the inhibition of rat reversed passive Arthus pleurisy after peroral administration of 10 mg/kg dose at 0.37+/-0.07 mL of exudate volume (injected intrapleurally). The following applies: route oral. Summed up:
as §3

Test [23] concerns Rattus norvegicus. Briefly: Inhibition of Zymosan-induced rat's paw edema(ZPE) after peroral administration of 100 mg/kg dose. The following applies: route oral. The essentials:
as §5

Test [24] has as its system Rattus norvegicus. Briefly: Compound was tested for the inhibition of Zymosan-induced rat's paw edema(ZPE) after peroral administration of 30 mg/kg dose. The following applies: route oral. Summed up:
as §1

The subject of test [25] is Rattus norvegicus. Briefly: Compound was tested for the inhibition of Carrageenan rat's paw edema(CPE) after peroral administration of 3 mg/kg dose. Conditions: route oral.
Test [26] relates to Rattus norvegicus. Briefly: Compound was tested for the inhibition of arachidonic acid-induced rat's paw edema(APE) after peroral administration of 30 mg/kg dose with control swelling of 51.6%. The following applies: route oral.
The test system of test [27] is Rattus norvegicus. Briefly: Compound was tested for the inhibition of rat reversed passive Arthus pleurisy after peroral administration of 25 mg/kg dose at 4.25+/-0.1*10e6 no of cells. Conditions: route oral. The essentials: as §2
Test [28] deals with Rattus norvegicus. The test is described as follows: Compound was tested for the inhibition of rat reversed passive Arthus pleurisy after peroral administration of 100 mg/kg dose at 0.28+/-0.06 mL of exudate volume (injected intrapleurally). The following applies: route oral. Summed up:
as §3

The subject of test [29] is Rattus norvegicus. Briefly: Compound was tested for the inhibition of arachidonic acid-induced rat's paw edema(APE) after peroral administration of 10 mg/kg dose. Conditions: route oral. Summed up: as §4
Test [30] concerns Rattus norvegicus. Briefly: Antiinflammatory activity on Carrageenan rat's paw edema(CPE) after peroral administration of 3 mg/kg dose with control swelling of 75.8%. Conditions: route oral.
For test [31], the system named is Rattus norvegicus. Briefly: Compound was tested for the inhibition of rat reversed passive Arthus pleurisy after peroral administration of 5 mg/kg dose at 3.54+/-0.06*10e6 no of cells. Conditions: route oral. The essentials:
as §2

In test [32] the test system is Rattus norvegicus. The test is described as follows: Compound was tested for the inhibition of rat reversed passive Arthus pleurisy after peroral administration of 100 mg/kg dose at 3.37*10e6 no of cells with 3.86*10e6 cells of control. Conditions: route oral. Summed up: as §2
For test [33], the system named is Rattus norvegicus. The test is described as follows: Antiinflammatory activity on Carrageenan rat's paw edema(CPE) after peroral administration of 100 mg/kg dose with control swelling of 90.0%. The following applies: route oral.
Test [34] deals with Rattus norvegicus. The test is described as follows: Compound was tested for the inhibition of rat reversed passive Arthus pleurisy after peroral administration of 100 mg/kg dose at 0.73 mL of exudate volume with 0.86 mL of control (injected intrapleurally). The following applies: route oral. Summed up:
as §3

For test [35], the system named is Rattus norvegicus. The test is described as follows: Antiinflammatory activity on Zymosan-induced rat's paw edema(ZPE) after peroral administration of 100 mg/kg dose with control swelling of 85.5%. The following applies: route oral. Summed up:
as §1

What is called inhibition in vivo is the drop in the measured response relative to a control, in per cent. A high value points to strong suppression. Usually Inhibition stands for the percentage by which the read-out fell short of the control.

`O=C(Nc1cccnc1)c1c(O)c2cccnc2n(-c2ccccc2)c1=O`: the figures for the inhibition in vivo at 3 mg/kg with Rattus norvegicus [1], in the test on Rattus norvegicus [11] and in the test on Rattus norvegicus [25] were 21.9%, 40.9% and 20.2%, respectively. The inhibition in vivo at 5 mg/kg in the test on Rattus norvegicus [2] amounted to 50%; in the test on Rattus norvegicus [31] it was 33.3%. Further, the inhibition in vivo at 100 mg/kg was found to be 30.5% in the test with Rattus norvegicus [3]; 30.5% in the test with Rattus norvegicus [9]; 30.8% in the test on Rattus norvegicus [18]; 75.3% in the test on Rattus norvegicus [19]; 30.3% with Rattus norvegicus [23]; 75.3% with Rattus norvegicus [28]. For the same compound, the Swelling in the test with Rattus norvegicus [4] worked out at 50%; in the test on Rattus norvegicus [7] it was 50.8%; in the test on Rattus norvegicus [8], 38.2%; in the test on Rattus norvegicus [10], 58.6%; in the test on Rattus norvegicus [14] it was 44.4%; in the test with Rattus norvegicus [15], 53.2%. Besides, the Swelling amounted to 50.2% in the test with Rattus norvegicus [17]; 30.5% in the test on Rattus norvegicus [20]; 28.9% in the test on Rattus norvegicus [21]; 30.6% with Rattus norvegicus [26]; 60.5% in the test with Rattus norvegicus [30]. The inhibition in vivo at 10 mg/kg stood at 41.2% with Rattus norvegicus [5]; 33.8% with Rattus norvegicus [6] (Rattus norvegicus, po); 25.4% in the test with Rattus norvegicus [13]; 55.7% in the test on Rattus norvegicus [22]; 44% in the test on Rattus norvegicus [29]. Besides, the Inhibition with Rattus norvegicus [6] (route oral, 10 mg/kg) was 22.7%. Moreover, the inhibition in vivo at 25 mg/kg in the test on Rattus norvegicus [12] came to 62.9%; with Rattus norvegicus [27], 42.1%. Also, the inhibition in vivo at 30 mg/kg is 40.7% in the test on Rattus norvegicus [16] and 43.9% with Rattus norvegicus [24].
Turning to `Cc1ccccc1NC(=O)c1c(O)c2cccnc2n(-c2ccccc2)c1=O`, the inhibition in vivo at 100 mg/kg in the test on Rattus norvegicus [32] was determined as 16.6%; with Rattus norvegicus [34], 16.9%; in the test on Rattus norvegicus [18] it was 9.8%; in the test on Rattus norvegicus [23], 11.7%. The Swelling in the test on Rattus norvegicus [33] was 81.2%; with Rattus norvegicus [35], 75.5%.
